Reference: ChEMBL document CHEMBL1255524, “Identification of 2,3,6-trisubstituted quinoxaline derivatives as a Wnt2/β-catenin pathway inhibitor in non-small-cell lung cancer cell lines” (Bioorg Med Chem Lett, 2010)
Activity calls are given as the source filed them. The calls are words filed in the database; no cut-off is given here.

Legend:
[1] = Inhibition of […] signaling in human A549 cells assessed as inhibition of cell proliferation after 24 hrs by MTT assay; settings: A549, 24 h
[2] = target: T1, Protein Wnt-2 (Homo sapiens) (UniProt P09544); test: Inhibition of Wnt2 signaling pathway in human A549 cells assessed as inhibition of beta-casein-mediated Tcf/Lef transcriptional activity after 24 hrs by dual luciferase reporter gene assay relative to control; type: cell-based; design: concentration or dose not given beside the values; settings: concentration not given here
T1 sequence (whole entry): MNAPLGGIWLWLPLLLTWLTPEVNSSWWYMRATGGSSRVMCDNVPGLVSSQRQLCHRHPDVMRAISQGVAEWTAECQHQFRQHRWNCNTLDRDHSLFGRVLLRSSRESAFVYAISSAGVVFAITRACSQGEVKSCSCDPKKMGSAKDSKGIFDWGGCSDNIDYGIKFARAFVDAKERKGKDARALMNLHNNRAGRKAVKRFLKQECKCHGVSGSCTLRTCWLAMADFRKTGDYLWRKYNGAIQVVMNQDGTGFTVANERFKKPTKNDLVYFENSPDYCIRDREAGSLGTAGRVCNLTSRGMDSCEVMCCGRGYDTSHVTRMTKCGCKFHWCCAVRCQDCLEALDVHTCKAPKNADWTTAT
Method in brief: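 A549/Wnt2 cells (4 × 10⁴) transiently co-transfected with 1 lg pSuperTopflash (eight Tcf sites upstream of firefly luciferase) or pSuperFopflash (mutated Tcf sites, negative control) plus 15 ng pRL-TK. Compounds applied at the proliferation IC₅₀, 37 °C, 24 h. Lysed; firefly and Renilla read by dual-luciferase. Firefly/Renilla ratio, triplicates, mean ± SEM, relative to untreated cells.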

[3] = Inhibition of […] signaling in human A549 cells assessed as inhibition of cell proliferation at 15% of IC50 concentration after 24 to 48 hrs by MTT assay; type: cell-based
A549 [4] = test: Reduction of beta-casein expression level in human A549 cells expressing Wnt2 by Western blotting; type: functional, cell-based
A549 [5] = test: Reduction of beta-casein expression level in cytosolic fraction of human A549 cells expressing Wnt2 by Western blotting; type: functional, cell-based
A549 [6] = test: Reduction of beta-casein expression level in nuclear fraction of human A549 cells expressing Wnt2 by Western blotting; type: functional, cell-based
[7] = Inhibition of […] signaling in human H460 cells assessed as inhibition of cell proliferation after 24 hrs by MTT assay; type: cell-based
[8] = target: T1, Protein Wnt-2 (Homo sapiens); test: Inhibition of Wnt2 signaling pathway in human H460 cells assessed as inhibition of beta-casein-mediated Tcf/Lef transcriptional activity IC50 concentration after 24 hrs by dual luciferase reporter gene assay relative to control; type: cell-based
Method in brief: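 H460/Wnt2 cells transiently co-transfected with SuperTopflash and pRL-TK Renilla control. Compounds given at the A549 proliferation IC₅₀, 37 °C, 24 h. Dual firefly/Renilla luciferase read-out as normalized ratio, triplicates, mean ± SEM, versus untreated cells.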

[9] = Inhibition of […] signaling in human A549 cells assessed as inhibition of cell proliferation at 30% of IC50 concentration after 24 to 48 hrs by MTT assay; type: cell-based
[10] = Inhibition of […] signaling in human A549 cells assessed as inhibition of cell proliferation after 24 to 48 hrs by MTT assay; type: cell-based
Method in brief: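 MTS proliferation assay in A549/Wnt2 cells. Cells seeded at 5 × 10³ per well and left about 24 h to attach. Compounds added at various concentrations; growth read at 24 and 48 h after treatment. MTS reagent for 30 min at 37 °C in CO₂, then absorbance at 490 nm.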

Row | SMILES | IC50 [1] | inhibition [2] | inhibition [8] | inhibition [3] | Activity (A549 [4]) | Activity (A549 [5]) | Activity (A549 [6]) | inhibition [7] | inhibition [9] | inhibition [10]
1 | COc1c(C[C@@H](C)OC(=O)Oc2ccc(O)cc2)c2c3c(C[C@@H](C)OC(=O)c4ccccc4)c(OC)c(=O)c4c(O)cc(OC)c(c5c(OC)cc(O)c(c1=O)c52)c43 [CALPHOSTIN C] | 3200 nM | – | – | – | – | – | – | – | – | –
2 | Cc1cccc(C#Cc2nc3ccccc3nc2OCCCN2CCCCC2)c1 | 1610 nM | 30% | – | Active | Active | Active | Active | Active | – | –
3 | COc1nc2ccc(NC(=O)Nc3ccc(C(C)(C)C)cc3)cc2nc1NCCN1CCCCC1 | 5010 nM | 30% | – | Active | Active | Active | Active | Active | Active | –
4 | CN(C)CCOc1nc2ccccc2nc1C#Cc1ccccc1 | 758 nM | 30% | – | Active | Active | Active | Active | Active | – | –
5 | COc1cccc2nc(OCCN3CCCC3)c(C#Cc3ccccc3)nc12 | 1890 nM | – | – | Active | Active | Active | Active | Active | – | Dose-dependent effect
6 | Cc1ccc(C#Cc2nc3ccccc3nc2OCCN2CCCC2)cc1 | 1320 nM | – | – | Active | Active | Active | Active | Active | – | –

Further lines, with some results ahead:

Row | IC50 [1] | inhibition [2] | inhibition [8] | SMILES | inhibition [3] | Activity (A549 [4]) | Activity (A549 [5]) | Activity (A549 [6]) | inhibition [7] | inhibition [9] | inhibition [10]
7 | 3800 nM | > 80% | > 80% | CN1CCC[C@H]1COc1nc2ccc(N)cc2nc1C#Cc1ccccc1 | Active | Active | Active | Active | Active | – | –
8 | 2340 nM | > 80% | > 80% | COc1ccc(C#Cc2nc3cc(F)ccc3nc2OCCOCCN(C)C)cc1 | Active | Active | Active | Active | Active | Active | –
9 | 7900 nM | > 80% | – | CCN(CC)CCOc1nc2cc(NC(=O)N(C)Cc3ccc(F)cc3)ccc2nc1C#Cc1ccc(N(C)C)cc1 | Active | Active | Active | Active | Active | – | –
10 | 3540 nM | – | – | COc1cccc(C#Cc2nc3ccc(NC(=O)c4ccc(F)cc4)cc3nc2OC2CCN(C)CC2)c1 | Active | Active | Active | Active | Active | – | –
11 | 4760 nM | 30% | – | Cc1ccc(C#Cc2nc3ccc(NC(=O)N4CCN(c5ccccn5)CC4)cc3nc2OCCN2CCCC2)cc1 | Active | Active | Active | Active | Active | – | Dose-dependent effect
12 | 1780 nM | – | – | CCN(CC)CCOc1nc2cc(NC(=O)c3ccc(C)cc3)ccc2nc1C#Cc1ccc(OC)cc1C | Active | Active | Active | Active | Active | – | –
13 | 3770 nM | 30% | – | CN(C)c1ccc(C#Cc2nc3cc(F)ccc3nc2OCCCN2CCCCC2)cc1 | Active | Active | Active | Active | Active | – | –
14 | 905 nM | 30% | – | Cc1ccc2nc(OCCC3CCCN3C)c(C#Cc3ccccc3)nc2c1 (stereo not given) | Active | Active | Active | Active | Active | – | Dose-dependent effect
